CHRM4 agonist – agonists of human muscarinic M4 receptor (CHRM4). P08173. CHO-K1 hM4/Gqi5, Fluo-8 calcium fluorescence; vehicle 0%, full acetylcholine response 100%. activation, % at 3 µM. hit rate 0.14% among 360,000. AID 624127;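 active means activation above the run mean over all test wells plus 3 SD, cut at about 32% in these data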;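 further: peak over basal fluorescence ratio per well then scaled between controls; 0% = DMSO wells and 100% = acetylcholine at EC100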
OXTR potentiator – potentiators of human oxytocin receptor. P30559. CHO-OTR cells, Fluo-8 calcium fluorescence, potentiator mode; 0% = oxytocin EC15, 100% = EC100. activation, % at 3 µM. hit rate 0.061% among 320,000. AID 2445;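 active means activation above that plate's cutoff, the mean activation of tested compounds plus 3 SD, cut at about 6.6% in these data, passing the limit was not always enough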;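 further: 100% uses oxytocin at 75 nM as the full agonist control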
Target sequence (P30559 whole entry, looked up): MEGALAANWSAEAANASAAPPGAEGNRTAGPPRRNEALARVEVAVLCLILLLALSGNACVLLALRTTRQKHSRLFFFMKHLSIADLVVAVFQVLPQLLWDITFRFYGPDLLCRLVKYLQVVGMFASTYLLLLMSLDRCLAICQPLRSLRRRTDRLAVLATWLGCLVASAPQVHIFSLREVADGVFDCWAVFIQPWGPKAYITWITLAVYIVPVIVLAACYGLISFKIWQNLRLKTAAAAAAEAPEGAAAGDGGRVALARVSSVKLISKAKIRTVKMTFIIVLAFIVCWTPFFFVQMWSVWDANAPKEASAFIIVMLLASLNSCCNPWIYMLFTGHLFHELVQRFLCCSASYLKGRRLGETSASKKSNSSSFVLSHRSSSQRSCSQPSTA
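Assay system: CHO-OTR cells, human receptor / Also added: oxytocin at about EC15, sub-maximal agonist stimulus / Dosing: single dose, 3.0 µM nominal final compound concentration / Incubation: 6 min pre-incubation, 100 s read / Technique: Fluo-8 calcium dye fluorescence / Read-out: % activation vs EC15 and EC100 oxytocin / Benchmarks: EC15 oxytocin low, 75 nM oxytocin high / Replicates: singlicate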
V1R ag counter – counter-screen for oxytocin receptor agonists: human V1a receptor agonists | P37288 | CHO-V1R cells, Fluo-8 calcium fluorescence, agonist mode; 0% DMSO, 100% 3 nM vasopressin | activation, % at 3 µM | hit rate 0.25% among 320,000;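 active means activation above the mean activation of all tested compounds plus 3 SD, per screening run, cut at about 20% in these data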;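 further: signal is peak over basal fluorescence ratio across a 100 second FLIPR read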
OXTR agonist – agonists of human oxytocin receptor | activation, % at 3 µM | CHO-OTR cells, Fluo-8 calcium fluorescence; normalized: DMSO 0%, oxytocin 100% | P30559 | hit rate 0.32% among 320,000;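 active means activation above the mean of all tested compounds plus 3 SD, cutoff set per screening run, cut at about 20% in these data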;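 further: peak over basal fluorescence ratio from a 100 s FLIPR kinetic read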
CHRM4 PAM – CHRM4 positive allosteric modulation; activation, % at 3 µM; P08173; AID 624126; hit rate 0.4% among 360,000; CHO-K1 hM4/Gqi5, Fluo-8 calcium fluorescence, ACh EC20; 0% = ACh EC20, 100% = maximal ACh;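 active means activation above its plate's cutoff, the mean activation of sample wells plus 3 SD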
CHRM4 antagonist – blocks acetylcholine activation of human M4 receptor; P08173; hit rate 0.73% among 360,000; inhibition, % at 3 µM; CHO-hM4 cells, ACh EC80, Fluo-8 calcium fluorescence;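 active means inhibition above its plate's cutoff, the mean inhibition of sample wells plus 3 SD, cut at about 27% in these data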;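 further: 0% = acetylcholine EC80 with DMSO and 100% = DMSO without agonist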
* hit, by the source's call; . = no result shown. Hits are enriched below; roughly 1.5% of the tested compounds scored in any of these assays.

SMILES	CHRM4 agonist	OXTR potentiator	V1R ag counter	OXTR agonist	CHRM4 PAM	CHRM4 antagonist
O=C(Nc1ccccc1C(F)(F)F)c1ccc(CN2CCC(Cc3ccccc3)CC2)cc1	2	-14	2	1	-19	8
CCCCn1c(N)c(N(CCOC)C(=O)c2cc3c(s2)CCCCC3)c(=O)[nH]c1=O	1	-1	0	0	24*	-8
CC1(C)CC(=O)C(N=Nc2cccc(S(=O)(=O)N3CCOCC3)c2)=C(O)C1	3	3	0	1	25*	-8
c1ccc(CN2CCN(C3CCCSc4ccccc43)CC2)cc1 (stereo unspecified)	1	-4	0	-1	-13	35*
CC(C)OC(=O)c1c(NC(=O)CCC(=O)O)sc2c1CCCCC2	1	-2	2	1	21*	16
O=[N+]([O-])c1ccc(N2CCN(Cc3ccccc3)CC2)c2c1no[n+]2[O-]	20	.	.	.	-13	20
CCOC(=O)c1c(NC(=O)C(C)N2CCN(C(=O)c3ccco3)CC2)sc2c1CCCC2 (stereo unspecified)	41*	-5	3	2	-32	49*
O=C(CSc1nc(=O)[nH]c2c1CCCC2)Nc1ccc(F)cc1F	1	-2	-1	0	22*	-17
CC(C)CC1CCCCC1OC(=O)C[N+]1(C)CCCCC1 (stereo unspecified)	1	6	0	0	-20	87*
COc1ccc(-c2nn(-c3ccccc3)cc2C(=O)NC(=S)NNC(=O)c2ccncc2)cc1	33*	-25	6	13	-12	8
Cc1ccc(S(=O)(=O)Nc2ccc(N3CCCCC3)cc2)cc1	1	-7	2	-1	0	0
CCOC(=O)Cc1ccc(Nc2nc(NCc3ccccc3)nc3ccsc23)cc1	12	.	.	.	-12	24
CCCn1cnc2c(cnn2-c2ccc(F)cc2)c1=O	3	-1	2	0	-3	-5
C[C@H]1COc2cc(N3CCC[C@H]3CO)ccc2S(=O)(=O)N1	2	.	.	.	12	-15
CC1=CC2=NC(=O)/C(=C\c3cc(C)n(-c4cccc(Cl)c4)c3C)C(=N)N2O1	-1	-4	0	-1	8	-3
Cc1cc(N=O)c(C)cc1O	0	.	.	.	2	2
O=S1(=O)CC(N2CC=CC2)CN1Cc1cn(Cc2ccc(F)cc2)nn1 (stereo unspecified)	1	.	.	.	13	-22
COc1cc(/C=C/C(=O)O)ccc1O	1	-2	0	1	-1	-3
Cc1cccc(OCC(=O)NCC(=O)N/N=C/c2cc(Br)cc(Br)c2O)c1	2	-24	0	-1	2	-8
Cc1cccc(C)c1OCCNC(=O)C(=O)NCc1ccco1	1	-5	-1	-2	-2	7
COC(=O)c1sc2nc(C)c([N+](=O)[O-])c(C)c2c1N	16	-8	-1	-2	46*	18
COc1cc(C(=O)Nc2nnc(S(=O)(=O)N3CCCCCC3)s2)cc(OC)c1OC	4	-7	7	3	-3	-3
CCC(CC)C(C(=O)NCc1ccccc1)N1CCN(C(=O)C2CCCO2)CC1 (stereo unspecified)	1	.	.	.	10	3
CSc1cc(C)nc(N(C)C(C)=O)n1	0	-11	0	1	19*	-12
CCc1ccc(C(=O)N/N=C/c2ccncc2)s1	0	.	.	.	7	-4
SMILES	CHRM4 agonist	OXTR potentiator	V1R ag counter	OXTR agonist	CHRM4 PAM	CHRM4 antagonist
CCC(=O)N1Cc2cc(C(=O)Nc3nccs3)nc(-c3cccc(-c4ccccc4OC)c3)c2[C@H]1CCO	23	.	.	.	-11	27*
C(=Cc1c[nH]c2ccccc12)c1ccc2ccccc2n1	36*	.	.	.	-10	1
O=C(OCCOCCN=C1NS(=O)(=O)c2ccccc21)c1ccccc1Br	5	-3	3	3	2	-15
O=C(NN=C1CCCC1)c1n[nH]c2c1CCC2	1	2	0	0	27*	-1
COc1ccc(NS(=O)(=O)c2ccc(C(=O)N3CCC(C)CC3)cc2)cc1	27	-13	24*	40*	-9	-5
CC(C)Cc1nnc(NS(=O)(=O)c2ccc(Cl)cc2)s1	1	-5	0	0	16*	-19
Cc1cc(O)c(-c2cc(O)c(C)cc2O)cc1O	2	-6	0	6	-7	28*
CNC(=S)N(CCc1c(C)[nH]c2ccc(Cl)cc12)Cc1cccnc1	4	-13	6	2	-1	-7
CN(C)CCNc1nc2sc3c(c2c(=O)n1CCc1ccccc1)CCCCC3	19	-12	4	10	-13	31*
CC(Sc1nnc(Cc2cccs2)n1C1CC1)C(=O)NC1CCS(=O)(=O)C1 (stereo unspecified)	0	.	.	.	5	15
O=C1NC(c2ccccc2)CCO1 (stereo unspecified)	1	-1	1	0	30*	-5
Cc1ccc(C(C(=O)NCc2ccc(F)cc2)N(CCCO)C(=O)C2COc3ccccc3O2)o1 (stereo unspecified)	9	-16	2	2	-15	41*
COc1cccc(C(C(=O)NC2CCCC2)N2CCN(c3ncccc3C#N)CC2)c1OC (stereo unspecified)	5	.	.	.	-1	-6
CC1OC(CCc2cccc(Cl)c2)Cc2[nH]c(=S)[nH]c(=O)c21 (stereo unspecified)	9	.	.	.	0	5
Cc1cccc(-n2ncc3c(N4CCCC4)ncnc32)c1	6	-5	0	1	23*	-3
CCCCNC(=O)C1c2ccccc2OCC(=O)N1Cc1ccc2c(c1)OCO2 (stereo unspecified)	1	.	.	.	1	-3
COc1cc(Cl)cc2c1Sc1ccccc1/C2=C/CCN(C)C	2	0	4	4	-14	19
CCCCCn1c2c(c(=N)c3ccccc31)CCC2	0	-9	-1	0	-3	1
CC(=NNc1nc2ccccc2s1)c1ncccn1	12	.	.	.	0	48*
COc1ccccc1NS(=O)(=O)c1cccc(NC(=O)Nc2ccccc2)c1	35*	-10	18	15	-39	61*
O=C(NNS(=O)(=O)c1ccc([N+](=O)[O-])cc1)C(=O)Nc1cccc(C(=O)O)c1	1	-4	1	-1	19*	-9
COc1cc(Cl)c(C)cc1NC(=O)c1ccc(NS(=O)(=O)c2ccc(F)c(F)c2)cc1	0	0	0	0	20*	-9
